Assay results gathered from unrelated publications.
Lines come from different studies, so protocols differ.
Target: Ephrin type-A receptor 6 (EPHA6, Homo sapiens, UniProt Q9UF33)
One construct used (Q9UF33 23-1036): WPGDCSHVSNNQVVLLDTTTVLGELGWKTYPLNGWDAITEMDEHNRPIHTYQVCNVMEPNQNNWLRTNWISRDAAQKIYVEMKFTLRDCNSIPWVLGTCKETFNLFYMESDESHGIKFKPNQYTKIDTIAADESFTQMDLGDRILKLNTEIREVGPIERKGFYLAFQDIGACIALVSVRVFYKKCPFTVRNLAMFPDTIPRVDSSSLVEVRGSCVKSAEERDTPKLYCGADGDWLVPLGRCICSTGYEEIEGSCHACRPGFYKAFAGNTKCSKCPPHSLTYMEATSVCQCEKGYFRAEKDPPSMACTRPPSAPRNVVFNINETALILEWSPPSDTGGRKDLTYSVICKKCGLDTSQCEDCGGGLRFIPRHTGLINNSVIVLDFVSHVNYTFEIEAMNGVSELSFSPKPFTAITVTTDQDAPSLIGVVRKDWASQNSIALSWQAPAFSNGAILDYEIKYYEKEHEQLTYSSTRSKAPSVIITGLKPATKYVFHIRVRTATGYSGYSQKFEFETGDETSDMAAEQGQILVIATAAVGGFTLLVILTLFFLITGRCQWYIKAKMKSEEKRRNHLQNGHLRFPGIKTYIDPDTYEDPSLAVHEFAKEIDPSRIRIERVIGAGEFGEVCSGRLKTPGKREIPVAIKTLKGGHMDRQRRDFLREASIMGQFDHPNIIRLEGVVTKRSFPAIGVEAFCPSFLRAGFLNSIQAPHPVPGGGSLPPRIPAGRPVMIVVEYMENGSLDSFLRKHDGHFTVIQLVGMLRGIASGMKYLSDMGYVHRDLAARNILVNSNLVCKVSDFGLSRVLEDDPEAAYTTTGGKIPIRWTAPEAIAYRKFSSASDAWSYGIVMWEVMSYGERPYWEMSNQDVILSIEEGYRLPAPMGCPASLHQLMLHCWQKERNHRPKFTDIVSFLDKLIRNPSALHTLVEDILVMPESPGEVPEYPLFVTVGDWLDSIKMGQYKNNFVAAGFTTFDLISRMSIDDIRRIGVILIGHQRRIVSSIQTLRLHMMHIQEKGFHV

| Structure (SMILES) | observed | technique | concentration | remaining binding [%] |
| --- | --- | --- | --- | --- |
| O=C(N[C@H]1CCCCC/C=C\C2C[C@@]2(C(=O)O)NC(=O)[C@@H]2C[C@@H](Oc3ccncc3)CN2C1=O)OC1CCCC1 (stereo partly drawn) | cell-free assay | competition with immobilised ligand | 1 µM | 100 |
| Cc1cnc(Nc2ccc(C(=O)N3CCC(N4CCCC4)CC3)cc2)nc1-c1cc2ccccc2s1 | binding | competition with immobilised ligand | 1 µM | 65 |
| c1cnn2ncc(-c3ccnc(N4CCC45COC5)n3)c2c1 | binding | – | 1 µM | 95 |
| Cn1nc(C(=O)NCc2ccc(C(=O)O)cc2)cc1-c1ccc2[nH]ccc2c1 | cell-free assay | competition with immobilised ligand | 0.1 µM | 100 |
| C=CC(=O)N1CCC(C(=O)NCC(=O)N2CCN(c3nc(-c4cnc(N)nc4C(F)F)nc(N4CCOCC4)n3)CC2)CC1 | binding | competition with immobilised ligand | 1 µM | 100 |
| CCCCN(CCCC)C(=O)CN1C[C@H](c2cc(OC)c3c(c2)OCO3)[C@@H](C(=O)O)[C@@H]1CC(C)(C)CCC | cell-free assay | competition with immobilised ligand | 1 µM | 100 |
| COc1ccnn2ncc(-c3ccnc(N(C)C)n3)c12 | binding | – | 1 µM | 67 |
| O=C(c1ccc(Nc2ncc(Cl)c(-c3cc4ccccc4s3)n2)cc1)N1CCC(N2CCCC2)CC1 | binding | competition with immobilised ligand | 1 µM | 69 |
| CO[C@@H](C)c1c(Nc2ccc([C@H](N(C)C(=O)C3CCS(=O)(=O)CC3)C(F)(F)F)cc2)cnc2cc(Cl)nn12 | cell-free assay | competition with immobilised ligand | 1 µM | 100 |
| CNC(=O)[C@@H]1CC[C@@H](n2c(-c3ccc4cnccc4c3)nc3ccc(C(=O)NCc4cccc(C(N)=O)c4)cc32)C1 | binding | competition with immobilised ligand | 1 µM | 100 |
| CC1CCCN1c1nccc(-c2cnn3ncccc23)n1 (stereo not drawn) | binding | – | 1 µM | 94 |
| O=C(NCC1CCOCC1)c1n[nH]cc1NC(=O)c1c(F)cccc1F | binding | competition with immobilised ligand | 1 µM | 100 |
| C[C@@H]1CCN(c2nccc(-c3cnn4ncccc34)n2)C1 | binding | – | 1 µM | 100 |
| COc1ncc2cc3ccccc3nc2c1C#N | cell-free assay | competition with immobilised ligand | 5 µM | 98 |
| Cc1cnn2ncc(-c3ccnc(N(C)C)n3)c2c1 | binding | – | 1 µM | 100 |
| CNCc1ccccc1-c1csc([C@@H](C)Nc2nc(C)nc3cc(OC)c(OC)cc23)c1 | cell-free assay | competition with immobilised ligand | 1 µM | 96 |
| F[C@@H]1CCN(c2nccc(-c3cnn4ncccc34)n2)C1 | binding | – | 1 µM | 80 |
| O=C(c1ccc(Nc2nccc(-c3cc4ccccc4s3)n2)cc1)N1CCC(N2CCCC2)CC1 | binding | competition with immobilised ligand | 1 µM | 99 |
| CNC(=O)Nc1ccc2c(c1)[C@@]1(CC2)OC(=O)N(CC(=O)N(Cc2ccc(F)cc2)[C@@H](C)C(F)(F)F)C1=O | cell-free assay | competition with immobilised ligand | 1 µM | 91 |
| COc1cnc(Nc2cccc(S(N)(=O)=O)c2)nc1N1CCN(c2ccccc2)CC1 | binding | competition with immobilised ligand | 1 µM | 100 |
| c1cncc(-c2cccc(Nc3nccc(NC4CCCCC4)n3)c2)c1 | binding | competition with immobilised ligand | 10 µM | 96 |
